Assay outcomes (PubChem)
NF-kB expr up – activators of NF-kB expression in neurons, primary screen, cell-based, HTS | 1.6% of 190,000 active | fold change at 12.5 µM | human neuronal cells, NF-kB reporter expression; active compounds read high; in the data active means fold change above about 3.3
sdo1 growth – growth rescue of sdo1-depleted yeast, primary screen, S. cerevisiae, bone marrow failure model | S. cerevisiae sdo1-depleted JHY4D growth rescue, OD600 30 h; active compounds read high; pdr5 snq2 efflux-pump mutant strain | z-score at 10 µM | 0.21% of 140,000 active;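 active means z-score above 3 at both the 24 hr and the 30 hr optical density reads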;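 further: z-score against mean and SD of all compound wells on the same plate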
FLuc act counter – FLuc activators, initial screening, artefact control for FLuc-dependent activation tests, biochemical, ATPlite luminescence | ATPlite luciferase biochemical, 10 min; 0 = ATP-free wells, 1 = DMSO control | activation factor at 10 µM | 200,000 tested, under 10 active | AID 1027, 2008;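 active means luciferase activation factor, scaled between plate controls, of at least 2 with compound at 10 µM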
Target sequence (P08659 whole entry, looked up): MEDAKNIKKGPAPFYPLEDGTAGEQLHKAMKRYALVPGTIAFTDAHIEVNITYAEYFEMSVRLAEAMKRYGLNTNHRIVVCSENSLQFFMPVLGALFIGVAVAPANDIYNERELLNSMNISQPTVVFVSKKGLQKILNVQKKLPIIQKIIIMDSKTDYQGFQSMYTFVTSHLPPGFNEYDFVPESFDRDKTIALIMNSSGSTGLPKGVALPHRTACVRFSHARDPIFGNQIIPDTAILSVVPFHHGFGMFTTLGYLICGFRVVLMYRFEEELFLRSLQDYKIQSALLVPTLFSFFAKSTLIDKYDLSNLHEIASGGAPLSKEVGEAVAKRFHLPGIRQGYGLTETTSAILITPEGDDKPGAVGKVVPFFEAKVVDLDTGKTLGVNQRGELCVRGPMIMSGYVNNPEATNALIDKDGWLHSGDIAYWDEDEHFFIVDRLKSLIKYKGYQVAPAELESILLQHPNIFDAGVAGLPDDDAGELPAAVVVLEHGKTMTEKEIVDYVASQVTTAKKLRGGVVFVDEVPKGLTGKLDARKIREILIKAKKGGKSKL
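Material: Luciferase/luciferin reagent mix; Doses: test compounds dosed from 2 mM stocks in 100% DMSO; Schedule: 10 min incubation after luciferase reagent addition, room temperature; Measured by: luminescence from luciferase reaction; Read-out: luminescence gain marking luciferase activators.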
APP 5'UTR act – activators of APP 5'UTR luciferase reporter, primary screen, SH-SY5Y cells | SH-SY5Y APP 5'UTR luciferase reporter, luminescence; zero percent = DMSO vehicle wells | activation, % at 2 µM | 1% of 190,000 active | AID 1276, 2008;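 active means activation above a set limit, based on mean plus 3 SD of controls, cut at about 140% in these data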
FLuc inh counter – firefly luciferase enzyme inhibitors, primary screen, artefact control for luciferase-based inhibitor screens, biochemical, luminescence, ATPLite; Luciferin 4-monooxygenase (Photinus pyralis), P08659; 10 min; inhibition, % at 10 µM; 1.5% of 200,000 active; AID 1006, 2008;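 active means inhibition above about 50% when tested at 10 µM, limit read from the data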
STAT1 activator – STAT1 signaling activators, primary screen, cell-based, HTS, luciferase reporter. 2.6% of 200,000 active. activation (% of control), % at 5.5 µM. NIH 3T3 STAT1-luciferase reporter, IFN-gamma, luminescence; 100% = IFN-gamma alone, no compound. AID 932, 2007;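 active means activation above the screen-wide mean activation plus 3 SD, cut at about 130% in these data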;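 further: raw ratio to IFN-gamma control signal so 100% means no change and 0% no light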
An asterisk follows results filed as active; · = no result given. An excerpt weighted towards active compounds, which were near 4.3% of everything screened.

SMILES	NF-kB expr up	sdo1 growth	FLuc act counter	APP 5'UTR act	FLuc inh counter	STAT1 activator
Cc1cccc(C(=O)O/N=C(\N)c2ccc(Br)cc2)c1	4*	-2.1	0.8	31	25	121
CC(C)C(=O)N1CCN(c2ccc(NC(=O)c3ccc([N+](=O)[O-])o3)cc2)CC1	0.32	·	1	-57	1	141*
CCN(CC)c1ccc(/C=C(\C#N)c2ccccn2)cc1	1.9	-0.95	0.2	160*	85*	92
COc1ccccc1CNc1ccc(CNc2ncn[nH]2)cc1	5.3*	·	1	-6	-3	102
O=C(Nc1nnc(C23CC4CC(CC(C4)C2)C3)s1)c1ccc(N2C(=O)CCC2=O)cc1	1	0.03	1	-5	-4	107
O=C(Nc1ccc(OC(F)(F)F)cc1)C1=NCCN1	1.7	-0.27	0.4	17	63*	115
O=C(Nc1ccc(C(F)(F)F)cc1)c1ccccc1Br	2.3	·	1	30	-4	129*
O=C(Oc1ccc2c(c1)OCC2=O)c1ccccc1	1.6	0.59	0.8	30	21	101
COc1ccc(-c2csc(Nc3ccc(C)cn3)n2)cc1	·	·	0.9	77	7	139*
COc1cccc(Nc2nc(-c3ccc(O)cc3)cs2)c1	3.9*	-2.2	1	34	0	120
Cn1c(C(=O)Nc2ccccc2)cc2sccc21	1.6	1.8	0.8	32	18	112
O=C(CSc1nc(-c2ccncc2)nn1CC(=O)N1CCCCC1)NC1CCCC1	1.1	0.85	1	-6	1	107
COc1ccc(NC(=O)C(CC(C)C)NC(=O)C2CCC(C)CC2)c(OC)c1 (configuration not stated)	1.1	·	1	-1	4	95
O=C(NC1=NCCS1)c1cccs1	1.1	1	1	19	-4	98
CCCC(=O)Nc1cc(-c2nc3ncccc3o2)ccc1C	1.2	-0.46	1	-5	-2	95
COc1ccc(N=CC2=C(O)CC(C)(C)CC2=O)cc1	1.1	0.03	0.9	9	8	133*
O=C(Nc1ncccc1Cl)c1ccc2c(c1)OCCO2	2.9	·	0.6	55	37	138*
CCOc1ccc(NC(=S)NCc2nc3ccccc3[nH]2)cc1	0.73	·	1	-5	-3	98
Cc1ncoc1C(=O)Nc1nccs1	1.1	-0.36	1	0	0	101
COCCNC(=O)C(C)OC(=O)c1cc2occc2n1C (configuration not stated)	1.1	1.3	1	3	-3	96
O=C(c1cc(-c2ccccc2)on1)N1CCCC1	4.1*	0.42	0.5	61	46	132*
COc1cc(/C=N/N=C2/C(=O)Nc3ccccc32)ccc1O	1.4	0.07	0.1	-6	94*	96
CCOc1ccccc1-c1c2cc(O)c(=O)cc-2oc2cc(O)c(O)cc12	0.95	0.08	0.9	-10	6	94
Nc1nc2ccccc2n1C(=O)c1cccs1	4.7*	·	0.3	80	69*	113
CCC1C/C(=C/c2ccco2)C(=O)/C(=C/c2ccco2)C1 (configuration not stated)	1	-1.2	1.1	21	-9	96
SMILES	NF-kB expr up	sdo1 growth	FLuc act counter	APP 5'UTR act	FLuc inh counter	STAT1 activator
O=S(=O)(c1ccc(Cl)cc1)N1c2ccccc2Oc2nc3ccccc3nc21	1.1	-0.09	1.1	15	-6	100
COc1cc2c(cc1OC)CN(CC(=O)NC(=O)NC1CCCCC1)CC2	0.93	·	1	12	-3	96
CCCn1c(CCC(=O)Nc2ccccc2Cc2ccccc2)nc2cc(S(=O)(=O)N3CCOCC3)ccc21	0.4	0.89	1	21	-2	97
Cc1cc(C(=O)Nc2nnc(C3CCCCC3)s2)no1	1.3	-0.88	0.9	4	9	100
O=C(OCc1cc(=O)n2cc(Br)ccc2n1)c1ccc(Cl)c(S(=O)(=O)NCc2ccccc2)c1	0.74	0.07	1.1	-2	-8	98
O=c1oc2ccccc2cc1N1CCOCC1	1.1	-0.16	0.9	9	7	107
CCOC(=O)N1CCN(C(=O)CCCn2nc(C)c3sc4ccccc4c3c2=O)CC1	1.1	0.18	1	-2	-2	96
C/C(=N/OC(=O)c1ccc(F)cc1)c1ccc(C)cc1	1.9	0.61	0.3	-4	70*	102
CN(CCCNC(=O)c1cccn2c(=O)c3ccccc3nc12)Cc1ccccc1	0.55	0.08	1.1	3	-7	98
O=C(Nc1cc2c(cc1Br)OCCCO2)c1ccccc1	3.1	-0.38	0.9	114	12	146*
N#C/C(=C/c1ccc(N2CCOCC2)o1)c1ccc(Br)cc1	2	-1.8	1	-10	2	115
CN(C)C(=O)c1nnsc1Sc1ccc(Cl)cc1	1.4	·	0.6	22	44	116
O=C(NC(=S)Nc1cccnc1Cl)c1ccco1	1	·	0.4	7	58*	115
CCC(C)(C)C1CCC(=NNC(=O)c2ccoc2C)CC1 (configuration not stated)	1.7	-0.06	1	144*	-4	126
Cc1ccc(-c2nc3ccc(Cl)cc3n2OC(C)C(=O)O)cc1 (configuration not stated)	1.7	·	1	116	3	141*
CC1=C(C(=O)Nc2ccc(C)cc2C)C(c2ccc(C)o2)NC(=O)N1 (configuration not stated)	0.97	-0.34	1.1	-12	-9	89
CCc1nnc(NC(=O)CSc2ccc(-c3ccc(C)cc3)nn2)s1	1.3	·	0.4	38	55*	96
CNC(=O)c1cc2c(ccc3ccccc32)o1	1.3	·	0.9	27	8	133*
CCN=C1S/C(=C\c2ccc(OC)c(OCC)c2)C(=O)N1CC	1.2	0.03	1	7	-2	100
C/C(=N\N1C(=O)c2ccccc2NC1c1ccccc1)c1ccccc1O (configuration not stated)	1.5	·	1	105	-1	140*
NC(=O)C1=C[C@@H](c2ccc(Br)cc2)C[C@@H](OCCCCO)O1	1.1	·	1	-5	1	100
O=[N+]([O-])c1cccc(-c2ccc(SCc3ccccn3)nn2)c1	1.9	·	0.9	33	11	135*
CCn1cc(C(=O)Nc2cccc(C)c2)c(=O)c2ccc(C)nc21	1.1	·	1.1	-4	-10	108
O=S1(=O)N=C(Nc2ccc(N3CCOCC3)c(Cl)c2)c2ccccc21	1.5	·	0.8	27	20	146*
Cc1ccc(NC2=Nc3ccccc3CS2)cc1	5.6*	1.4	0.3	184*	69*	100
CSc1ccc(-c2ccco2)nn1	1.7	·	0.7	29	27	129*
